Assay [1] relates to Botrytis cinerea. Nature of the assay: Antifungal activity against Botryotinia fuckeliana infected in orange pixie tomato seedlings at 2 ppm relative to control. The class given is functional. The procedure, abridged:
(§1)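 Orange Pixie tomato seedlings sprayed to run-off with test suspension, then inoculated next day with a Botryotinia fuckeliana spore suspension. Kept saturated at 20 °C for 48 h, then 1 more day at 24 °C in a growth chamber before rating. Rates in ppm. Expressed as percent control relative to untreated control plants.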

Assay [2] has as its system Parastagonospora nodorum. Nature of the assay: Antifungal activity against Stagonospora nodorum infected in wheat seedlings at 200 ppm relative to control. The class given is functional. The procedure, abridged: (§2)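 Wheat seedlings, treated the day before, inoculated with a Stagonospora nodorum spore suspension. Held in a saturated atmosphere at 20 °C for 48 h, then 5 days in a growth chamber at 22 °C, then disease rated. Rates in ppm. Scored as percent control relative to untreated control plants.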

Assay [3] concerns Parastagonospora nodorum. Briefly: Antifungal activity against Stagonospora nodorum infected in wheat seedlings at 40 ppm relative to control. The class given is functional. Summed up:
as §2

The test system of assay [4] is Botrytis cinerea. Briefly: Antifungal activity against Botryotinia fuckeliana infected in orange pixie tomato seedlings at 40 ppm relative to control. The class given is functional. The procedure, abridged:
as §1

Assay [5] relates to Puccinia triticina. Briefly: Antifungal activity against Puccinia recondita f. sp. tritici infected in wheat seedlings at 40 ppm relative to control. The class given is functional. The procedure, abridged: (§3)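 Test suspension sprayed to run-off on Stevens wheat seedlings. Next day inoculated with a Puccinia recondita f. sp. tritici spore suspension. Held 24 h in a saturated atmosphere at 20 °C, then 7 days in a 20 °C growth chamber before disease rating. Rates in ppm. Given as percent control versus untreated control plants.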

The test system of assay [6] is Botrytis cinerea. Briefly: Antifungal activity against Botryotinia fuckeliana infected in orange pixie tomato seedlings at 10 ppm relative to control. The class given is functional. The procedure, abridged: as §1
Assay [7] deals with Parastagonospora nodorum. Nature of the assay: Antifungal activity against Stagonospora nodorum infected in wheat seedlings at 10 ppm relative to control. The class given is functional. Summed up: as §2
For assay [8], the system named is Parastagonospora nodorum. Nature of the assay: Antifungal activity against Stagonospora nodorum infected in wheat seedlings at 2 ppm relative to control. The class given is functional. Summed up:
as §2

Assay [9] deals with Puccinia triticina. Briefly: Antifungal activity against Puccinia recondita f. sp. tritici infected in wheat seedlings at 200 ppm relative to control. The class given is functional. The procedure, abridged: as §3
A short description of assay [10]: Antiproliferative activity against human Rhabdomyosarcoma cells after 96 hrs by MTS assay. The class given is functional, cell-based. The conditions noted are these: Rhabdomyosarcoma cell. Summed up:
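Rhabdomyosarcoma cells (ATCC CCL-136) seeded at 10,000 cells/well and allowed to adhere 1–3 h. Medium then replaced with compound-containing medium over a concentration range. Grown 96 h at 37 °C, 5% CO2. Viable cells read by MTS/PMS formazan after 3–4 h at 37 °C, absorbance 490 nm. Data normalized to solvent-only wells; IC50 in nM.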
(Formazan colour is commonly taken as a measure of viable cells.)

The test system of assay [11] is Puccinia triticina. Briefly: Antifungal activity against Puccinia recondita f. sp. tritici infected in wheat seedlings at 10 ppm relative to control. The class given is functional. The procedure, abridged: as §3
Assay [12] relates to Puccinia triticina. Nature of the assay: Antifungal activity against Puccinia recondita f. sp. tritici infected in wheat seedlings at 2 ppm relative to control. The class given is functional. The procedure, abridged: as §3
Assay [13] relates to Botrytis cinerea. Briefly: Antifungal activity against Botryotinia fuckeliana infected in orange pixie tomato seedlings at 200 ppm relative to control. The class given is functional. Summed up: as §1

Each structure is given as a SMILES string. pIC50: −log10 of the molar value.

In general, pIC50 refers to the negative decadic logarithm of the IC50, by convention in mol/L. Read a low pIC50 as a large IC50. Turning to `CC[C@H](C)Cn1c(-c2c(F)cc(OCCCN(C)C)cc2F)c(Cl)nc(-n2cccn2)c1=O`, the Activity is 0% in the assay with Botrytis cinerea [1]; 94% with Parastagonospora nodorum [2]; 0% in the assay with Parastagonospora nodorum [3]; 94% in the assay on Botrytis cinerea [4]; 99% in the assay with Puccinia triticina [5]; 94% with Botrytis cinerea [6]. Moreover, the Activity came to 0% in the assay on Parastagonospora nodorum [7]; 0% with Parastagonospora nodorum [8]; 100% with Puccinia triticina [9]; 89% in the assay with Puccinia triticina [11]; 0% in the assay with Puccinia triticina [12]. This compound also had a pIC50 in assay [10] of 8.89.
`CC[C@H](C)Cn1c(-c2c(F)cccc2F)c(Cl)nc(-n2cncn2)c1=O`: the Activity in the assay with Parastagonospora nodorum [2] worked out at 100%; with Parastagonospora nodorum [3] it was 94%; in the assay with Botrytis cinerea [4], 100%; with Puccinia triticina [5], 98%; in the assay with Botrytis cinerea [13], 100%; with Puccinia triticina [9] it was 98%.
For the compound `CC(=O)Nc1nc(Cl)c(-c2c(F)cccc2F)n(CC(C)C)c1=O`, the Activity worked out at 0% in the assay with Parastagonospora nodorum [2]; 0% in the assay on Parastagonospora nodorum [3]; 92% with Botrytis cinerea [4]; 90% in the assay on Puccinia triticina [5]; 15% with Botrytis cinerea [6]; 0% with Parastagonospora nodorum [7]. For the same compound, the Activity turned out to be 99% in the assay with Botrytis cinerea [13], 99% in the assay on Puccinia triticina [9] and 0% in the assay with Puccinia triticina [11].
For the compound `CC[C@H](C)Cn1c(-c2c(F)cccc2F)c(Cl)nc(-n2nc(C)cc2C)c1=O`, the Activity worked out at 0% with Parastagonospora nodorum [2]; 0% with Parastagonospora nodorum [3]; 0% in the assay on Botrytis cinerea [4]; 22% in the assay on Puccinia triticina [5]; 0% with Botrytis cinerea [6]; 0% with Parastagonospora nodorum [7]. Moreover, the Activity with Botrytis cinerea [13] is given as 0%; in the assay with Puccinia triticina [9], 73%; in the assay on Puccinia triticina [11], 0%.
Take `CC(C)Cn1c(-c2c(F)cccc2F)c(Cl)nc(-c2nccn2C)c1=O`: the Activity in the assay with Parastagonospora nodorum [2], in the assay on Parastagonospora nodorum [3], with Botrytis cinerea [4], in the assay with Puccinia triticina [5], with Botrytis cinerea [6] and with Parastagonospora nodorum [7] was 0% throughout. In addition, the Activity in the assay with Botrytis cinerea [13], in the assay on Puccinia triticina [9] and in the assay with Puccinia triticina [11] was 0% throughout.
For the compound `CC(C)Cn1c(C(C)(C)C)c(Cl)nc(-n2cccn2)c1=O`, the Activity in the assay on Parastagonospora nodorum [2], with Parastagonospora nodorum [3], with Botrytis cinerea [4], with Puccinia triticina [5], in the assay with Botrytis cinerea [13] and with Puccinia triticina [9] was 0% throughout.
In the case of `CC(C)Cn1c(C2CCCC2)c(Cl)nc(-n2cccn2)c1=O`, the Activity in the assay with Parastagonospora nodorum [2] is listed as 0%; in the assay on Parastagonospora nodorum [3], 0%; in the assay on Botrytis cinerea [4], 99%; with Puccinia triticina [5], 91%; in the assay on Botrytis cinerea [13], 100%; with Puccinia triticina [9], 100%.
For the compound `CC(C)Cn1c(-c2c(F)cccc2F)c(Cl)nc(-c2cn(C)cn2)c1=O`, the Activity in the assay with Botrytis cinerea [1] turned out to be 0%; in the assay on Parastagonospora nodorum [2], 97%; in the assay on Parastagonospora nodorum [3] it was 67%; in the assay on Botrytis cinerea [4], 99%; with Puccinia triticina [5], 97%; in the assay on Botrytis cinerea [6], 0%. Also, the Activity in the assay with Parastagonospora nodorum [7] was determined as 0%; in the assay on Botrytis cinerea [13] it was 100%; with Parastagonospora nodorum [8], 0%; in the assay with Puccinia triticina [9], 99%; in the assay with Puccinia triticina [11] it was 0%; with Puccinia triticina [12], 0%.
Consider `CC(C)Cn1c(-c2ccc(F)cc2Cl)c(Cl)nc(-n2cccn2)c1=O`, for which the Activity in the assay with Botrytis cinerea [1], in the assay with Parastagonospora nodorum [2], with Parastagonospora nodorum [3], in the assay on Botrytis cinerea [4], in the assay with Puccinia triticina [5] and in the assay on Botrytis cinerea [6] was 100% throughout. Besides, the Activity with Parastagonospora nodorum [7] is 99%; in the assay with Botrytis cinerea [13] it was 100%; with Parastagonospora nodorum [8], 0%; in the assay on Puccinia triticina [9], 100%; with Puccinia triticina [11] it was 100%; in the assay with Puccinia triticina [12], 83%.
On to `CC[C@H](C)Cn1c(-c2c(F)cccc2F)c(Cl)nc(C#N)c1=O`, for which the Activity amounted to 0% in the assay on Parastagonospora nodorum [2]; 0% with Parastagonospora nodorum [3]; 99% in the assay on Botrytis cinerea [4]; 74% with Puccinia triticina [5]; 99% in the assay on Botrytis cinerea [13]; 96% in the assay on Puccinia triticina [9].
In the case of `CC(C)Cn1c(-c2c(F)cccc2F)c(Cl)nc(-c2ccccn2)c1=O`, the Activity with Parastagonospora nodorum [2] is 99%; in the assay with Parastagonospora nodorum [3], 0%; with Botrytis cinerea [4] it was 99%; in the assay with Puccinia triticina [5], 85%; in the assay with Botrytis cinerea [13], 100%; in the assay with Puccinia triticina [9], 99%.
Take `CC(C)Cn1c(-c2c(F)cccc2F)c(Cl)nc(-c2cnccn2)c1=O`: the Activity with Parastagonospora nodorum [2] worked out at 98%; in the assay with Parastagonospora nodorum [3], 0%; in the assay with Botrytis cinerea [4], 98%; in the assay with Puccinia triticina [5] it was 89%; in the assay on Botrytis cinerea [6], 83%; in the assay on Parastagonospora nodorum [7] it was 0%. Also, the Activity in the assay on Botrytis cinerea [13] was 98%; with Puccinia triticina [9], 99%; with Puccinia triticina [11] it was 0%.
Consider `CC[C@H](C)Cn1c(-c2c(F)cccc2F)c(Cl)nc(-n2ccnn2)c1=O`, for which the Activity is on record as 73% in the assay with Parastagonospora nodorum [2]; 0% in the assay with Parastagonospora nodorum [3]; 81% in the assay with Botrytis cinerea [4]; 67% in the assay on Puccinia triticina [5]; 33% in the assay on Botrytis cinerea [6]; 0% in the assay on Parastagonospora nodorum [7]. In addition, the values for the Activity with Botrytis cinerea [13], in the assay with Puccinia triticina [9] and in the assay on Puccinia triticina [11] were 98%, 73% and 67%, respectively.
Take `CCC(C)Cn1c(-c2c(F)cc(F)cc2F)c(Cl)nc(-n2cccn2)c1=O` (configuration not stated): the Activity in the assay on Botrytis cinerea [1], in the assay with Parastagonospora nodorum [2], in the assay with Parastagonospora nodorum [3], in the assay on Botrytis cinerea [4], in the assay with Puccinia triticina [5] and in the assay with Botrytis cinerea [6] was 100% each time. For the same compound, the Activity with Parastagonospora nodorum [7] came to 98%; in the assay with Botrytis cinerea [13], 100%; in the assay on Parastagonospora nodorum [8], 0%; in the assay on Puccinia triticina [9], 100%; in the assay on Puccinia triticina [11] it was 100%; in the assay on Puccinia triticina [12], 89%.
`O=c1c(-n2cccn2)nc(Cl)c(-c2c(F)cc(F)cc2F)n1C1CCCCC1`: the Activity with Parastagonospora nodorum [2] was 100%; with Parastagonospora nodorum [3] it was 99%; in the assay on Botrytis cinerea [4], 99%; with Puccinia triticina [5], 97%; in the assay with Botrytis cinerea [6] it was 99%; with Parastagonospora nodorum [7], 73%. Further, the Activity with Botrytis cinerea [13] is 99%; in the assay with Puccinia triticina [9] it was 99%; with Puccinia triticina [11], 89%.
In the case of `CC(C)Cn1c(-c2c(F)cccc2F)c(Br)nc(-n2cccn2)c1=O`, the Activity with Parastagonospora nodorum [2] was 100%; with Parastagonospora nodorum [3] it was 100%; with Botrytis cinerea [4] it was 100%; with Puccinia triticina [5], 99%; with Botrytis cinerea [6], 99%; in the assay with Parastagonospora nodorum [7], 86%. The figures for the Activity in the assay on Botrytis cinerea [13], in the assay with Puccinia triticina [9] and with Puccinia triticina [11] were 100%, 100% and 88%, respectively.
For the compound `CC[C@H](C)Cn1c(-c2c(F)cc(F)cc2F)c(Cl)nc(-n2cccn2)c1=O`, the Activity with Botrytis cinerea [1] is listed as 100%; with Parastagonospora nodorum [3], 100%; with Botrytis cinerea [4] it was 100%; with Puccinia triticina [5], 100%; with Botrytis cinerea [6], 100%; with Parastagonospora nodorum [7], 99%. For the same compound, the Activity amounted to 0% in the assay with Parastagonospora nodorum [8], 100% in the assay with Puccinia triticina [11] and 99% with Puccinia triticina [12]. In assay [10], the pIC50 was 7.70.
As to `CC[C@H](C)Cn1c(-c2c(F)cccc2F)c(Cl)nc(-n2ccnc2)c1=O`, the Activity in the assay on Parastagonospora nodorum [2], in the assay with Parastagonospora nodorum [3], in the assay on Botrytis cinerea [4], with Puccinia triticina [5], with Botrytis cinerea [6] and in the assay on Parastagonospora nodorum [7] was 0% throughout. Further, the Activity in the assay on Botrytis cinerea [13], with Puccinia triticina [9] and in the assay on Puccinia triticina [11] was 0% in each case.
Take `CC(C)Cn1c(C2CC2)c(Cl)nc(-n2cccn2)c1=O`: the Activity in the assay on Parastagonospora nodorum [2], in the assay on Parastagonospora nodorum [3], with Botrytis cinerea [4], in the assay on Puccinia triticina [5], in the assay with Botrytis cinerea [13] and with Puccinia triticina [9] was 0% each time.
Consider `CC(C)Cn1c(C(C)C)c(Cl)nc(-n2cccn2)c1=O`, for which the Activity came out at 0% in the assay on Parastagonospora nodorum [2]; 0% in the assay with Parastagonospora nodorum [3]; 99% in the assay with Botrytis cinerea [4]; 18% in the assay on Puccinia triticina [5]; 99% in the assay with Botrytis cinerea [13]; 98% in the assay on Puccinia triticina [9].

These data come from ChEMBL document CHEMBL3739347, “Tubulin modulating antifungal and antiproliferative pyrazinone derivatives” (Bioorg Med Chem, 2016).
